ChEMBL document CHEMBL4393724, “Betulin-1,4-quinone hybrids: Synthesis, anticancer activity and molecular docking study with NQO1 enzyme” (Eur J Med Chem, 2019)
pIC50: −log10 of the molar value. Active and inactive are the calls of the source. The rule behind the calls is not given here.

Experiments:
SNB-19 = assay: Antiproliferative activity against human SNB19 cells assessed as reduction in cell viability incubated for 72 hrs by WST1 assay; assay type: functional, cell-based; details: for pIC50: Homo sapiens, SNB-19, 72 h, read-out: IC50
COLO-829 = assay: Antiproliferative activity against human COLO829 cells assessed as reduction in cell viability incubated for 72 hrs by WST1 assay; assay type: functional, cell-based; details: Homo sapiens, COLO-829, 72 h; read-out: IC50
C32 [1] = assay: Antiproliferative activity against human C32 cells assessed as reduction in cell viability incubated for 72 hrs by WST1 assay; assay type: functional, cell-based; details: Homo sapiens, C32, 72 h; read-out: IC50
Summary of the method: (§1)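 Cells held at 37 °C under 5% CO2 and seeded at 5 × 10^4 cells/well in DMEM with 10% FCS plus streptomycin and penicillin. Compounds were dissolved in DMSO and exposed for 72 h. WST-1 formazan was read at 450 nm. IC50 was derived from the mean ± SD of at least three independent experiments run in triplicate. Cisplatin served as reference.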

MCF7 [2] = assay: Antiproliferative activity against human MCF7 cells assessed as reduction in cell viability incubated for 72 hrs by WST1 assay; assay type: functional, cell-based; details: Homo sapiens, MCF7, 72 h; read-out: IC50; summary of the method: as §1
T47D = assay: Antiproliferative activity against human T47D cells assessed as reduction in cell viability incubated for 72 hrs by WST1 assay; assay type: functional, cell-based; details: Homo sapiens, T47D, 72 h; read-out: IC50
MDA-MB-231 = assay: Antiproliferative activity against human MDA-MB-231 cells assessed as reduction in cell viability incubated for 72 hrs by WST1 assay; assay type: functional, cell-based; details: for pIC50: Homo sapiens, MDA-MB-231, 72 h, read-out: IC50
A549 [3] = assay: Antiproliferative activity against human A549 cells assessed as reduction in cell viability incubated for 72 hrs by WST1 assay; assay type: functional, cell-based; details: Homo sapiens, A549, 72 h; read-out: IC50; summary of the method: as §1
[4] = biological target: NAD(P)H dehydrogenase [quinone] 1 (Homo sapiens) (UniProt P15559); assay: Inhibition of NQO1 in human A549 cells assessed as decrease in of histone H3 expression at 0.5 times of IC50 incubated for 24 hrs by RT-PCR; assay type: cell-based
Summary of the method: (§2)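 Cultured cells were exposed for 24 h to compound at half its IC50. Transcription of H3, TP53, CDKN1A, BAX and BCL-2 was quantified by real-time RT-qPCR with SYBR Green as mRNA copy numbers and compared with untreated control. The BAX/BCL-2 ratio was calculated from the mRNA copies.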

[5] = biological target: NAD(P)H dehydrogenase [quinone] 1 (Homo sapiens) (UniProt P15559); assay: Inhibition of NQO1 in human MCF7 cells assessed as decrease in histone H3 expression at 0.5 times of IC50 incubated for 24 hrs by RT-PCR; assay type: cell-based; summary of the method: as §2
[6] = biological target: NAD(P)H dehydrogenase [quinone] 1 (Homo sapiens) (UniProt P15559); assay: Inhibition of NQO1 in human C32 cells assessed as decrease in histone H3 expression at 0.5 times of IC50 incubated for 24 hrs by RT-PCR; assay type: cell-based; summary of the method: as §2
[7] = biological target: NAD(P)H dehydrogenase [quinone] 1 (Homo sapiens) (UniProt P15559); assay: Inhibition of NQO1 in human A549 cells assessed as increase in TP53 expression at 0.5 times of IC50 incubated for 24 hrs by RT-PCR; assay type: cell-based; summary of the method: as §2
[8] = biological target: NAD(P)H dehydrogenase [quinone] 1 (Homo sapiens) (UniProt P15559); assay: Inhibition of NQO1 in human MCF7 cells assessed as increase in TP53 expression at 0.5 times of IC50 incubated for 24 hrs by RT-PCR; assay type: cell-based; summary of the method: as §2
[9] = biological target: NAD(P)H dehydrogenase [quinone] 1 (Homo sapiens) (UniProt P15559); assay: Inhibition of NQO1 in human C32 cells assessed as increase in TP53 expression at 0.5 times of IC50 incubated for 24 hrs by RT-PCR; assay type: cell-based; summary of the method: as §2
[10] = biological target: NAD(P)H dehydrogenase [quinone] 1 (Homo sapiens) (UniProt P15559); assay: Inhibition of NQO1 in human A549 cells assessed as increase in CDKN1A expression at 0.5 times of IC50 incubated for 24 hrs by RT-PCR; assay type: cell-based; summary of the method: as §2
[11] = biological target: NAD(P)H dehydrogenase [quinone] 1 (Homo sapiens) (UniProt P15559); assay: Inhibition of NQO1 in human MCF7 cells assessed as increase in CDKN1A expression at 0.5 times of IC50 incubated for 24 hrs by RT-PCR; assay type: cell-based; summary of the method: as §2
[12] = biological target: NAD(P)H dehydrogenase [quinone] 1 (Homo sapiens) (UniProt P15559); assay: Inhibition of NQO1 in human C32 cells assessed as increase in CDKN1A expression at 0.5 times of IC50 incubated for 24 hrs by RT-PCR; assay type: cell-based; summary of the method: as §2
[13] = biological target: NAD(P)H dehydrogenase [quinone] 1 (Homo sapiens) (UniProt P15559); assay: Inhibition of NQO1 in human A549 cells assessed as increase in BAX expression at 0.5 times of IC50 incubated for 24 hrs by RT-PCR; assay type: cell-based; summary of the method: as §2
[14] = biological target: NAD(P)H dehydrogenase [quinone] 1 (Homo sapiens) (UniProt P15559); assay: Inhibition of NQO1 in human MCF7 cells assessed as increase in BAX expression at 0.5 times of IC50 incubated for 24 hrs by RT-PCR; assay type: cell-based; summary of the method: as §2
[15] = biological target: NAD(P)H dehydrogenase [quinone] 1 (Homo sapiens) (UniProt P15559); assay: Inhibition of NQO1 in human C32 cells assessed as increase in BAX expression at 0.5 times of IC50 incubated for 24 hrs by RT-PCR; assay type: cell-based; summary of the method: as §2
[16] = biological target: NAD(P)H dehydrogenase [quinone] 1 (Homo sapiens) (UniProt P15559); assay: Inhibition of NQO1 in human MCF7 cells assessed as effect on Bcl2 expression at 0.5 times of IC50 incubated for 24 hrs by RT-PCR; assay type: cell-based; summary of the method: as §2
[17] = biological target: NAD(P)H dehydrogenase [quinone] 1 (Homo sapiens) (UniProt P15559); assay: Inhibition of NQO1 in human C32 cells assessed as decrease in Bcl2 expression at 0.5 times of IC50 incubated for 24 hrs by RT-PCR; assay type: cell-based; summary of the method: as §2
[18] = biological target: NAD(P)H dehydrogenase [quinone] 1 (Homo sapiens) (UniProt P15559); assay: Inhibition of NQO1 in human A549 cells assessed as decrease in Bcl2 expression at 0.5 times of IC50 incubated for 24 hrs by RT-PCR; assay type: cell-based; summary of the method: as §2
A549 [19] = assay: Induction of apoptosis in human A549 cells assessed as increase in BAX/Bcl2 expression at 0.5 times of IC50 incubated for 24 hrs by RT-PCR; assay type: functional, cell-based; summary of the method: as §2
MCF7 [20] = assay: Induction of apoptosis in human MCF7 cells assessed as increase in BAX/Bcl2 expression at 0.5 times of IC50 incubated for 24 hrs by RT-PCR; assay type: functional, cell-based; summary of the method: as §2
C32 [21] = assay: Induction of apoptosis in human C32 cells assessed as increase in BAX/Bcl2 expression at 0.5 times of IC50 incubated for 24 hrs by RT-PCR relative to control; assay type: functional; summary of the method: as §2
[22] = biological target: NAD(P)H dehydrogenase [quinone] 1 (Homo sapiens) (UniProt P15559); assay: Inhibition of NQO1 in human A549 cells assessed as effect on Bcl2 expression at 0.5 times of IC50 incubated for 24 hrs by RT-PCR; assay type: cell-based; summary of the method: as §2
[23] = biological target: NAD(P)H dehydrogenase [quinone] 1 (Homo sapiens) (UniProt P15559); assay: Inhibition of NQO1 in human C32 cells assessed as effect on Bcl2 expression at 0.5 times of IC50 incubated for 24 hrs by RT-PCR; assay type: cell-based; summary of the method: as §2

Chain of NAD(P)H dehydrogenase [quinone] 1 (Homo sapiens) (P15559 whole entry): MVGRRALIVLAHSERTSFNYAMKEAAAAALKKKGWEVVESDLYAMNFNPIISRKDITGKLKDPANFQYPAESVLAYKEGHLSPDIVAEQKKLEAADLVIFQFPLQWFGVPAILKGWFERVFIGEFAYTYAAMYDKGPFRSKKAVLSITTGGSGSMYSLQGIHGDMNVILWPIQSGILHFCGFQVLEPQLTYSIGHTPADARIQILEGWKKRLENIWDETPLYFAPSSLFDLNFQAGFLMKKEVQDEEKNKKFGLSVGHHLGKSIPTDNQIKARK

Row | Compound | pIC50 (COLO-829) | pIC50 (C32 [1]) | pIC50 (MCF7 [2]) | pIC50 (T47D) | pIC50 (A549 [3]) | Activity [4] | Activity [5] | Activity [6] | Activity [7] | Activity [8] | Activity [9] | Activity [10] | Activity [11] | Activity [12] | Activity [13] | Activity [14] | Activity [15] | Activity [16] | Activity (A549 [19]) | Activity (MCF7 [20]) | other results
1 | C=C(C)[C@@H]1CC[C@]2(COC(C)=O)CC[C@]3(C)[C@H](CC[C@@H]4[C@@]5(C)CC[C@H](OC6=C(Cl)C(=O)c7ccc(C)nc7C6=O)C(C)(C)[C@@H]5CC[C@]43C)[C@@H]12 | 5.33 | 5.19 | 5.80 | 4.95 | 6.23 | Active | Active | Active | Active | Active | Active | Active | Active | Active | Active | Active | Active | inactive | Active | Active | IC50 (SNB-19; snb-19): Not Active; pIC50 (MDA-MB-231): 6.05; Activity [17]: Active; Activity [18]: Active; Ratio (C32 [21]): 4 - 5
2 | C#CC(=O)OC[C@]12CC[C@@H](C(=C)C)[C@@H]1[C@H]1CC[C@@H]3[C@@]4(C)CC[C@H](OC5=C(Cl)C(=O)c6cccnc6C5=O)C(C)(C)[C@@H]4CC[C@@]3(C)[C@]1(C)CC2 | 5.18 | 5.90 | 4.85 | 4.00 | 6.35 | Active | Active | Active | Active | Active | Active | Active | Active | Active | Active | Active | Active | inactive | Active | Active | pIC50 (SNB-19): 4.38; pIC50 (MDA-MB-231): 5.61; Activity [22]: inactive; Activity [23]: inactive; Ratio (C32 [21]): 4 - 5
3 | C=C(C)[C@@H]1CC[C@]2(COC(C)=O)CC[C@]3(C)[C@H](CC[C@@H]4[C@@]5(C)CC[C@H](OC6=C(Cl)C(=O)c7ccccc7C6=O)C(C)(C)[C@@H]5CC[C@]43C)[C@@H]12 | 6.89 | 5.76 | 5.06 | 4.91 | 6.11 | Active | Active | Active | Active | Active | Active | Active | Active | Active | Active | Active | Active | inactive | Active | Active | pIC50 (SNB-19): 5.12; IC50 (MDA-MB-231; mda-mb-231): Not Active; Activity [22]: inactive; Activity [23]: inactive; Ratio (C32 [21]): 4 - 5
